Experimental data reported in ChEMBL document CHEMBL1140293, “Irreversible inactivation of trypanothione reductase by unsaturated Mannich bases: a divinyl ketone as key intermediate” (J Med Chem, 2005).
Activity calls are given as the source filed them. The calls are words filed in the database; no cut-off is given here.

Columns and labels:
[1] = test system: Trypanosoma cruzi; assay: Antiparasitic activity against Trypanosoma cruzi MHOM/CL/00/Tulahuan-LacZ intracellular amastigotes; type: functional; settings: read-out: ED50 (the source's name)
[2] = test system: Trypanosoma brucei rhodesiense; assay: Antiparasitic activity against Trypanosoma brucei rhodesiense STIB900 blood stream form; type: functional; settings: read-out: ED50 (the source's name)
In short: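 Bloodstream-form parasites treated for 3 days; viability by tetrazolium salt colorimetric assay with pentamidine isethionate reference; ED50 derived by sigmoidal regression.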

[3] = test system: Leishmania donovani; assay: Antiparasitic activity against Leishmania donovani MHOM/ET/67/HU3 intracellular amastigotes; type: functional; settings: read-out: ED50 (the source's name)
[4] = target: Trypanothione reductase (Trypanosoma cruzi) (UniProt P28593); assay: Inactivation of Trypanosoma cruzei trypanothione reductase at 200 uM
In short: (§1)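 Recombinant T. cruzi TR (0.5 μM) preincubated at 25 °C with inhibitor, with or without 200 μM NADPH, in 40 mM HEPES, 1 mM EDTA, pH 7.5; 5 μL aliquots taken over time into standard assay (100 μM NADPH, 110 μM TS2, A340 decrease). Inhibitor from fresh or stored DMSO stock (stored at 4 °C); half-time at 100 μM. Controls: enzyme+NADPH+DMSO, enzyme+inhibitor without NADPH.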

[5] = target: Trypanothione reductase (Trypanosoma cruzi) (UniProt P28593); assay: Inhibition of reduced Trypanosoma cruzei trypanothione reductase at freshly prepared 100 uM; in short: as §1
[6] = target: Trypanothione reductase (Trypanosoma cruzi) (UniProt P28593); assay: Inhibition of Trypanosoma cruzei reduced trypanothione reductase at 100 uM; in short: as §1
[7] = Toxicity in macrophages at >=156 uM; type: cell-based; settings: human, macrophage
[8] = target: T1, Trypanothione reductase (Trypanosoma cruzi, UniProt P28593); assay: Inhibition of Trypanosoma cruzi trypanothione reductase after 5 mins pre-incubation with NADPH in presence of 100 uM TS2 substrate
In short: (§2)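 Enzyme (T. cruzi TR, human GR or P. falciparum TrxR) preincubated 5 min at 25 °C with 160 μM NADPH and 0–20 μM inhibitor, 2% DMSO, 50 μL; 5 μL aliquot into respective standard assay with substrate at 5× Km (100 μM TS2, 500 μM GSSG, 34 μM thioredoxin-2), residual activity at 340 nm.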

[9] = target: T2, Glutathione reductase, mitochondrial (Homo sapiens, UniProt P00390); assay: Inhibition of human glutathione reductase in presence of 50 uM GSSG substrate
T2 sequence (P00390 whole entry): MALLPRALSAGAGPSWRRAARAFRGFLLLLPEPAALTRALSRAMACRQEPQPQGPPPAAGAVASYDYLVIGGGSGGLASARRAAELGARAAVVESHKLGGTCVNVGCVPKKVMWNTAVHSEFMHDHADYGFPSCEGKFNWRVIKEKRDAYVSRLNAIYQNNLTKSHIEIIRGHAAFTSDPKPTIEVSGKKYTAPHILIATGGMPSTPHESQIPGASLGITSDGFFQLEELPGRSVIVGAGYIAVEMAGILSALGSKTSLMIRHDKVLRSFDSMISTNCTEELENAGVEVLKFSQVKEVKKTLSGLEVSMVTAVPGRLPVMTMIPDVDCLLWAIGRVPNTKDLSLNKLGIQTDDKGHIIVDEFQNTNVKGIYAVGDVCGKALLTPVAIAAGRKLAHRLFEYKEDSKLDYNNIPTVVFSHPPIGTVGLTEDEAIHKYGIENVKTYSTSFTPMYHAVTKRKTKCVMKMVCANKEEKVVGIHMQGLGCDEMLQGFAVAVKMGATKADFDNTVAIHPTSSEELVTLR
In short: (§3)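 Direct assay at 25 °C, NADPH oxidation at 340 nm, 100 μM NADPH, 1% DMSO; six to eight inhibitor levels 0–100 μM, duplicate. TR: 100 μM TS2, 100 mM phosphate pH 7.0. GR (human): 500 or 50 μM GSSG, 100 mM potassium phosphate pH 7.0, 200 mM KCl. P. falciparum TrxR: 34 μM D. melanogaster thioredoxin-2, 100 mM phosphate pH 7.4, 2 mM EDTA.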

[10] = test system: Plasmodium falciparum; assay: Antiparasitic activity against chloroquine-sensitive Plasmodium falciparum 3D7 in erythrocytes; type: functional; settings: read-out: ED50 (the source's name)
[11] = Inhibition of Plasmodium falciparum thioredoxin reductase in presence of 34 uM thioredoxin 2 substrate; in short: as §3
[12] = target: T1, Trypanothione reductase; assay: Inhibition of Trypanosoma cruzi trypanothione reductase in presence of 100 uM TS2 substrate; in short: as §3
[13] = Inhibition of Plasmodium falciparum thioredoxin reductase after 5 min pre-incubation with NADPH in presence of 34 uM thioredoxin 2 substrate; in short: as §2
[14] = Cytotoxicity against human KB cells by Alamar blue assay; type: cell-based; settings: read-out: ED50 (the source's name)
In short: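 Human oral pharyngeal carcinoma KB cells; Alamar Blue read-out with podophyllotoxin positive control; ED50 calculated relative to blanks and untreated controls.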

[15] = target: T2, Glutathione reductase, mitochondrial; assay: Inhibition of human glutathione reductase in presence of 500 uM GSSG substrate; in short: as §3
[16] = target: T2, Glutathione reductase, mitochondrial; assay: Inhibition of human glutathione reductase after 5 mins pre-incubation with NADPH in presence of 500 uM GSSG substrate; in short: as §2
[17] = target: Trypanothione reductase (Trypanosoma cruzi) (UniProt P28593); assay: Inhibition of Trypanosoma cruzei trypanothione reductase at 5 uM stored compound within 5 mins; in short: as §1
[18] = target: Trypanothione reductase (Trypanosoma cruzi) (UniProt P28593); assay: Inactivation of Trypanosoma cruzei reduced trypanothione reductase at 100 uM stored compound; set-up: scale not given: the % may be the effect or the level left; in short: as §1
[19] = target: Trypanothione reductase (Trypanosoma cruzi) (UniProt P28593); assay: Inhibition of Trypanosoma cruzei reduced trypanothione reductase at 5 uM freshly prepared compound within less than 5 mins; in short: as §1
[20] = target: Trypanothione reductase (Trypanosoma cruzi) (UniProt P28593); assay: Inactivation of Trypanosoma cruzei reduced trypanothione reductase at 100 uM freshly prepared compound; set-up: scale not given: the % may be the effect or the level left; in short: as §1

Chain of Trypanothione reductase (Trypanosoma cruzi) (P28593 whole entry, looked up): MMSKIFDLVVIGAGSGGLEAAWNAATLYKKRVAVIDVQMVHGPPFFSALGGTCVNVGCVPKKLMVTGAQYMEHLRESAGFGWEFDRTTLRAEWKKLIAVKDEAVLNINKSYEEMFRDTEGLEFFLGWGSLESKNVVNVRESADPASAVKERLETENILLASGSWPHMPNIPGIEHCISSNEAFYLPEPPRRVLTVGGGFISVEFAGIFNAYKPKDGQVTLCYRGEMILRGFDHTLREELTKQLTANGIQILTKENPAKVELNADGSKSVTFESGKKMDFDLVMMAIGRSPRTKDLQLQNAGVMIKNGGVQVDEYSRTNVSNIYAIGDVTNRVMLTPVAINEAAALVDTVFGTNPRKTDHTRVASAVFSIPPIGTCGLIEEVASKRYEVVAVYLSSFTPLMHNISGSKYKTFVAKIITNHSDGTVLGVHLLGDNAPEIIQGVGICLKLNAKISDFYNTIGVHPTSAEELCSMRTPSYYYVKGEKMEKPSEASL
T1 sequence (P28593 whole entry): as the sequence (P28593 whole entry, looked up) above

EC50 [1]	EC50 [2]	EC50 [3]	T1/2 [5]	EC50 [10]	Compound	CC50 [14]	also measured
4.2 µM	0.0001 µM	28.9 µM	–	–	N=C(N)c1ccc(OCCCCCOc2ccc(C(=N)N)cc2)cc1 [PENTAMIDINE]	–	–
–	–	–	–	–	CN(C)CC(C)(C)C(=O)/C=C/c1ccccc1Cl	–	Activity [4]: inactive
–	–	–	2 min	–	O=C(/C=C/c1ccccc1Cl)CCN1CCOCC1	–	–
–	–	–	–	–	O=C1C=CC(c2ccccc2Cl)C1 (centres undefined)	–	Activity [6]: inactive
4.2 µM	–	–	–	–	O=C(Cn1ccnc1[N+](=O)[O-])NCc1ccccc1 [BENZNIDAZOLE]	–	–
12.5 µM	1.9 µM	68 µM	< 0.75 min	46.7 µM	C=CC(=O)/C=C/c1ccccc1Cl	1230 µM	Activity [7]: Toxic; IC50 [8]: 2 µM; IC50 [9]: 18.5 µM; IC50 [11]: 3.7 µM; IC50 [12]: 8 µM; IC50 [13]: 0.4 µM; IC50 [15]: 190 µM; IC50 [16]: 5 µM
11.8 µM	0.8 µM	13 µM	7.5 min	16.2 µM	O=C(/C=C/c1ccccc1Cl)CCN1CCCCC1	7.3 µM	–
–	–	–	–	–	COc1cc([C@@H]2c3cc4c(cc3[C@H](O)[C@H]3COC(=O)[C@H]23)OCO4)cc(OC)c1OC [PODOFILOX]	0.07 µM	–
–	–	–	–	0.0058 µM	CCN(CC)CCCC(C)Nc1ccnc2cc(Cl)ccc12 (centres undefined) [CHLOROQUINE]	–	–
8.7 µM	1.8 µM	41.6 µM	8.6 min	27 µM	CN(C)CCC(=O)/C=C/c1ccccc1Cl	14.2 µM	inhibition [17]: 70%; Activity [18]: > 99%; inhibition [19]: 30%; Activity [20]: > 99%
